Assay results as given in ChEMBL document CHEMBL2406970, “Synthesis and bioevaluation of a series of α-pyrone derivatives as potent activators of Nrf2/ARE pathway (part I)” (Eur J Med Chem, 2013).

These molecules were tested on HCT-116 (assay: Cytotoxicity against human HCT116 cells by MTT assay). Settings: not given.
Format: functional, cell-based
Outline: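 HCT116 cells were cultured in McCoy's 5A with 10% FBS and exposed to a range of compound concentrations. MTT was added for 4 h, the solution removed and DMSO added. OD was read at 570 nm, and inhibition calculated as [1 − (OD_test − OD_blank)/(OD_control − OD_blank)] × 100%.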

`Cc1cc(O)c(C(=O)/C=C/c2ccc[nH]2)c(=O)o1` and `Cc1cc(O)c(C(=O)/C=C/c2cccs2)c(=O)o1` cannot be ordered by IC50: greater than 100 µM for the first, greater than 100 µM for the second.

`Cc1cc(O)c(C(=O)/C=C/c2ccccc2C(F)(F)F)c(=O)o1` and `COc1ccccc1/C=C/C(=O)c1c(O)cc(C)oc1=O` cannot be ordered by IC50: greater than 100 µM for the first, greater than 100 µM for the second.

`CC(C)(C)c1cc(O)ccc1O` [E319] and `Cc1cc(O)c(C(=O)/C=C/c2ccco2)c(=O)o1` cannot be ordered by IC50: greater than 100 µM for the first, greater than 100 µM for the second.

`Cc1cc(O)c(C(=O)/C=C/c2cccc(Cl)c2)c(=O)o1` and `Cc1cc(O)c(C(=O)/C=C/c2cccc(F)c2)c(=O)o1` are within 1.5-fold of each other in IC50: 66.3 µM for the first, 81.2 µM for the second.

`Cc1cc(O)c(C(=O)/C=C/c2ccc(F)cc2F)c(=O)o1` and `Cc1cc(O)c(C(=O)/C=C/c2ccc(F)c(F)c2)c(=O)o1` are within 1.5-fold of each other in IC50: 80.3 µM for the first, 74.9 µM for the second.

`COc1ccc(/C=C/C(=O)c2c(O)cc(C)oc2=O)cc1` and `Cc1cc(O)c(C(=O)/C=C/c2ccc(Cl)c(Cl)c2)c(=O)o1` cannot be ordered by IC50: greater than 100 µM for the first, greater than 100 µM for the second.

`Cc1cc(O)c(C(=O)/C=C/c2ccccc2[N+](=O)[O-])c(=O)o1` and `Cc1cc(O)c(C(=O)/C=C/c2ccc(-c3ccccc3)cc2)c(=O)o1` cannot be ordered by IC50: greater than 100 µM for the first, greater than 100 µM for the second.

What follows are molecules tested against T1, Keap1/Nrf2 (Homo sapiens) (UniProt Q16236+Q14145) (assay: Induction of Nrf2/Keap1 in human HCT116 cells assessed as induction of ARE activity at 80 uM after 12 hrs by luciferase reporter gene assay relative to control). Settings: HCT-116.
Format: cell-based

T1 sequence (Q14145 whole entry, looked up): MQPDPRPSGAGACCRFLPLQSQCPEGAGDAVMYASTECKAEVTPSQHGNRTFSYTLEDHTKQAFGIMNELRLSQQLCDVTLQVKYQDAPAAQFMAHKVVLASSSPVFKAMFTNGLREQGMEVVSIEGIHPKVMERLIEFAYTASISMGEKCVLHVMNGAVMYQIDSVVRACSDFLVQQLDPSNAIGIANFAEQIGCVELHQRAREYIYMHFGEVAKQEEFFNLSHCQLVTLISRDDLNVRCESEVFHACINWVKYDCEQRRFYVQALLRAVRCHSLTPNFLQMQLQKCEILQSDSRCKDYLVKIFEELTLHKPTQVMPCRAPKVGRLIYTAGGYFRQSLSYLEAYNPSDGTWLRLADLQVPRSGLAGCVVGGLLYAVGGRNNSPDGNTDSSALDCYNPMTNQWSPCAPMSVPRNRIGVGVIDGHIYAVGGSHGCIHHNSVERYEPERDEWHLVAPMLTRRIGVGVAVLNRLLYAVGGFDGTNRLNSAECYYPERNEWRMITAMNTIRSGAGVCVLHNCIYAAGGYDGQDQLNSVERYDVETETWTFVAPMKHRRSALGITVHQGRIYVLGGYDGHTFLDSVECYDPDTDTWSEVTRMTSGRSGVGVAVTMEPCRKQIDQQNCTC
T1 sequence (Q16236 whole entry, looked up): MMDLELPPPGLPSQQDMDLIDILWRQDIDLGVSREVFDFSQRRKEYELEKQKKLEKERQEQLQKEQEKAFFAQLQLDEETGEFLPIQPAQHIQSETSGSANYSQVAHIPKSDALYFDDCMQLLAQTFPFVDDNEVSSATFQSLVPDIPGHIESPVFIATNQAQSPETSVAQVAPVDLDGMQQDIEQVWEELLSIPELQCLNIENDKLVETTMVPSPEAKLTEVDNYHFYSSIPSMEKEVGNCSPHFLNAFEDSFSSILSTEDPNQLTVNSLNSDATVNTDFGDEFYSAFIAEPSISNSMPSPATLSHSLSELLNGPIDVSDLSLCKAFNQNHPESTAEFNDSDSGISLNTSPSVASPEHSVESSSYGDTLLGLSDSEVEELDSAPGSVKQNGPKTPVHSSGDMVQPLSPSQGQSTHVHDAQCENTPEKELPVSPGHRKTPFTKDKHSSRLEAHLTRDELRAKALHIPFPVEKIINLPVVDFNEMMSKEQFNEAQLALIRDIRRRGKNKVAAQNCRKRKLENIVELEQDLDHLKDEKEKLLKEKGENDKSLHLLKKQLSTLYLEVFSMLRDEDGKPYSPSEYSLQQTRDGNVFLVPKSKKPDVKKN

`CC(C)(C)c1cc(O)ccc1O` [E319] gave a fold change (FC) of 5.08.

The molecules below were run against T1, Keap1/Nrf2 (Homo sapiens) (assay: Induction of Nrf2/Keap1 in human HCT116 cells assessed as induction of ARE activity at 20 uM after 12 hrs by luciferase reporter gene assay relative to control). Settings: HCT-116.
Format: cell-based

Compared with `Cc1cc(O)c(C(=O)/C=C/c2ccc[nH]2)c(=O)o1`, `Cc1cc(O)c(C(=O)/C=C/c2cccs2)c(=O)o1` is higher in fold change (FC): 1.66 for the first, 4.53 for the second.

Compared with `Cc1cc(O)c(C(=O)/C=C/c2ccccc2C(F)(F)F)c(=O)o1`, `COc1ccccc1/C=C/C(=O)c1c(O)cc(C)oc1=O` is higher in fold change (FC): 4.27 for the first, 5.86 for the second.

Compared with `Cc1cc(O)c(C(=O)/C=C/c2cccc(Cl)c2)c(=O)o1`, `Cc1cc(O)c(C(=O)/C=C/c2cccc(F)c2)c(=O)o1` is higher in fold change (FC): 6.46 for the first, 7.04 for the second.

Compared with `Cc1cc(O)c(C(=O)/C=C/c2ccco2)c(=O)o1`, `Cc1cc(O)c(C(=O)/C=C/c2ccc(F)cc2F)c(=O)o1` is higher in fold change (FC): 3.8 for the first, 6.93 for the second.

First: COc1ccc(/C=C/C(=O)c2c(O)cc(C)oc2=O)cc1
Second: Cc1cc(O)c(C(=O)/C=C/c2ccc(F)c(F)c2)c(=O)o1
The fold change (FC) of the first is lower: 6.48 for the first, 9.65 for the second.

First: Cc1cc(O)c(C(=O)/C=C/c2ccccc2[N+](=O)[O-])c(=O)o1
Second: Cc1cc(O)c(C(=O)/C=C/c2ccc(-c3ccccc3)cc2)c(=O)o1
The fold change (FC) of the first is lower: 2.74 for the first, 5.67 for the second.

Molecule `Cc1cc(O)c(C(=O)/C=C/c2ccc(Cl)c(Cl)c2)c(=O)o1` has a fold change (FC) of 8.

The molecules below were run against T1, Keap1/Nrf2 (Homo sapiens) (assay: Induction of Nrf2/Keap1 in human HepG2-ARE-C8 cells assessed as induction of ARE activity at 50 uM after 12 hrs by luciferase reporter gene assay relative to control). Settings: not given.

Going from `Cc1cc(O)c(C(=O)/C=C/c2ccc[nH]2)c(=O)o1` to `Cc1cc(O)c(C(=O)/C=C/c2cccs2)c(=O)o1`, the fold change (FC) rises from 3.58 to 5.96.

First: Cc1cc(O)c(C(=O)/C=C/c2ccccc2C(F)(F)F)c(=O)o1
Second: COc1ccccc1/C=C/C(=O)c1c(O)cc(C)oc1=O
The fold change (FC) of the first is higher: 2.55 for the first, 2.08 for the second.

Compared with `Cc1cc(O)c(C(=O)/C=C/c2cccc(Cl)c2)c(=O)o1`, `Cc1cc(O)c(C(=O)/C=C/c2cccc(F)c2)c(=O)o1` is lower in fold change (FC): 4.51 for the first, 3.46 for the second.

Going from `Cc1cc(O)c(C(=O)/C=C/c2ccco2)c(=O)o1` to `Cc1cc(O)c(C(=O)/C=C/c2ccc(F)cc2F)c(=O)o1`, the fold change (FC) rises from 5.48 to 6.98.

First: COc1ccc(/C=C/C(=O)c2c(O)cc(C)oc2=O)cc1
Second: Cc1cc(O)c(C(=O)/C=C/c2ccc(F)c(F)c2)c(=O)o1
The fold change (FC) of the first is higher: 7.37 for the first, 3.68 for the second.

First: Cc1cc(O)c(C(=O)/C=C/c2ccccc2[N+](=O)[O-])c(=O)o1
Second: Cc1cc(O)c(C(=O)/C=C/c2ccc(-c3ccccc3)cc2)c(=O)o1
The fold change (FC) of the first is lower: 0.65 for the first, 3.6 for the second.

For `Cc1cc(O)c(C(=O)/C=C/c2ccc(Cl)c(Cl)c2)c(=O)o1`, the fold change (FC) was 1.2.
